Laboratory results published in ChEMBL document CHEMBL1135509 (J Med Chem, 2002).

Tests used:
[1] = target: Monoamine transporters; serotonin & dopamine (Rattus norvegicus) (UniProt P31652+P23977); experiment: Ratio of Ki at 5-HT transporter and Ki at dopamine transporter.; format: protein assay
Method in brief: (§1)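 Selectivity ratio calculated from Ki values measured in the monoamine reuptake assays, each Ki being the mean ± standard error of at least three experiments.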

[2] = target: Sodium-dependent serotonin transporter (Rattus norvegicus, UniProt P31652); experiment: Inhibition of high affinity uptake of [3H]5-HT by serotonin transporter in nerve endings obtained from rat brain.
Method in brief: (§2)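 Reuptake inhibition reported as Ki; values are mean ± standard error of at least three experiments.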

[3] = target: Monoamine transporters; Norepininephrine & dopamine (Rattus norvegicus) (UniProt P23977+Q9WTR4); experiment: Ratio of Ki at norepinephrine transporter and Ki at dopamine transporter.; format: protein assay; method in brief: as §1
[4] = target: Norepinephrine transporter (Rattus norvegicus, UniProt Q9WTR4); experiment: Inhibition of high affinity uptake of [3H]NE by norepinephrine transporter in nerve endings obtained from rat brain.; method in brief: as §2
[5] = target: T1, Sodium-dependent dopamine transporter (Rattus norvegicus, UniProt P23977); experiment: Inhibition of high affinity uptake of [3H]-DA by dopamine transporter in nerve endings obtained from rat brain.; method in brief: as §2
[6] = target: Monoamine transporters; Norepinephrine & serotonin (Rattus norvegicus) (UniProt P31652+Q9WTR4); experiment: Ratio of Ki at norepinephrine transporter and Ki at 5-HT transporter.; format: protein assay; method in brief: as §1
[7] = target: T1, Sodium-dependent dopamine transporter; experiment: 373 Ability to inhibit high affinity uptake of [3H]DA using rat nerve endings obtained from brain regions enriched in dopamine transporter; method in brief: as §2

Sequence of Norepinephrine transporter (Q9WTR4 whole entry): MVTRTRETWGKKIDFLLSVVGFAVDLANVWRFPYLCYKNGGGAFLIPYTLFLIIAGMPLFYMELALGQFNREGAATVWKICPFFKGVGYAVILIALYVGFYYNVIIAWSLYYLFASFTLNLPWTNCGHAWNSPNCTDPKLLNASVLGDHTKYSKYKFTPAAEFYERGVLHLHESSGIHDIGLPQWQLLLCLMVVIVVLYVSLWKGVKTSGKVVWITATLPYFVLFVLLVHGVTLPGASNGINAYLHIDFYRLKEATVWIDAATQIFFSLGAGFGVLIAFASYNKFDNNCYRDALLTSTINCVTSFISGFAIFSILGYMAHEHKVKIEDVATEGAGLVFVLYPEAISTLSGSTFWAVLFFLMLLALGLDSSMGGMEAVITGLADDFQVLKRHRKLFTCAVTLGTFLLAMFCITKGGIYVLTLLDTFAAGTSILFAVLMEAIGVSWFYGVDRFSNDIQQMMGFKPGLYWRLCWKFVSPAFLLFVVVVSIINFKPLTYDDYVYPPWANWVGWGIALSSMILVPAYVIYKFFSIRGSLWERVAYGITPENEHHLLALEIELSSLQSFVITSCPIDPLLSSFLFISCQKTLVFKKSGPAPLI
Sequence of Monoamine transporters; serotonin & dopamine (Rattus norvegicus) (P23977 whole entry, looked up): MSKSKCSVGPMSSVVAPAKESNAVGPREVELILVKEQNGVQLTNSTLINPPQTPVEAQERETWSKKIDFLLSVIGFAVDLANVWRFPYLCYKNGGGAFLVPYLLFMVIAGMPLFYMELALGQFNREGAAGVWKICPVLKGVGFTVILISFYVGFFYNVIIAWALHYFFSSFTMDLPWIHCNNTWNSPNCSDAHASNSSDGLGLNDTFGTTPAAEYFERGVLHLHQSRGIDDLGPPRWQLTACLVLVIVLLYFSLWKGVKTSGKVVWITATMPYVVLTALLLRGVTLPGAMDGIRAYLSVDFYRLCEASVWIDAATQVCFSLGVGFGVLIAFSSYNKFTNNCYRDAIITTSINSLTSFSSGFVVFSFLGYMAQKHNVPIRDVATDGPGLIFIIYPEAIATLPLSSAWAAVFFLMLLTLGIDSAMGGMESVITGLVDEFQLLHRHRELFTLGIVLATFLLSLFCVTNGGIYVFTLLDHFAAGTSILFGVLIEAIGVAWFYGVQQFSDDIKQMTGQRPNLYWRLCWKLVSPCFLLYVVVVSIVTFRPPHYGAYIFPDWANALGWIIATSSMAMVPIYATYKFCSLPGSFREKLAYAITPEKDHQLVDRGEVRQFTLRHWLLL
Sequence of Monoamine transporters; serotonin & dopamine (Rattus norvegicus) (P31652 whole entry, looked up): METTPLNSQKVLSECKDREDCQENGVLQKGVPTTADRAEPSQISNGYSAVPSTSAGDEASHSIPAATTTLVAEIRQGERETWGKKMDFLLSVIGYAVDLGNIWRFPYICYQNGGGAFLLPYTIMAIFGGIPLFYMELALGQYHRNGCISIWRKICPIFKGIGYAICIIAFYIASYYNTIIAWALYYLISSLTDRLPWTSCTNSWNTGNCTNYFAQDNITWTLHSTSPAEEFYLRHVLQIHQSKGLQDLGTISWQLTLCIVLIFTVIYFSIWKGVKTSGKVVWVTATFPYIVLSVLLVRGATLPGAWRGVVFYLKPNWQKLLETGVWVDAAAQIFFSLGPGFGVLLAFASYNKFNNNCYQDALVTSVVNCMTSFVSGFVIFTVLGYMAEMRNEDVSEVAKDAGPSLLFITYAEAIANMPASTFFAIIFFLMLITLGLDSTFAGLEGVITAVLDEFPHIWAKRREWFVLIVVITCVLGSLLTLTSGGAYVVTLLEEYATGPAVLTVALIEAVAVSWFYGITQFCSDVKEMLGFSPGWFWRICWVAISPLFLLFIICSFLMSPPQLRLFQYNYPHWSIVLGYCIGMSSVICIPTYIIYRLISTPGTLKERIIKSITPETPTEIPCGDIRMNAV
T1 sequence (P23977 whole entry): as the sequence (P23977 whole entry, looked up) above
Sequence of Sodium-dependent serotonin transporter (P31652 whole entry): as the sequence (P31652 whole entry, looked up) above

SMILES	Ratio [1]	Ki [2] [nM]	Ratio [3]	Ki [4] [nM]	Ki [5] [nM]	Ratio [6]	Ki [7] [nM]
COC(=O)[C@@H]1CN(Cc2ccccc2)CC[C@@H]1c1ccc(Cl)cc1	0.67	2190	0.91	2980	3280	1.36	–
Cc1noc(C2CNCC[C@@H]2c2ccc(Cl)cc2)n1 (some centres not stated)	1.97	373	0.18	34	–	0.09	189
COC(=O)C1CN(Cc2ccc(O)cc2)CC[C@@H]1c1ccc(Cl)cc1 (some centres not stated)	1.64	2650	0.67	1080	1620	0.41	–
COC(=O)C1CN(CCCF)CC[C@@H]1c1ccc(Cl)cc1 (some centres not stated)	> 2.3	> 10000	0.08	335	4280	< 0.03	–
COC(=O)[C@H]1CN(CCc2ccccc2)CC[C@@H]1c1ccc(Cl)cc1	2.68	2890	0.13	142	1080	0.05	–
COC(=O)C1CN(CCCc2ccccc2)CC[C@@H]1c1ccc(Cl)cc1 (some centres not stated)	4.04	3270	0.6	488	810	0.15	–
COC(=O)[C@@H]1CN(CCc2ccccc2)CC[C@@H]1c1ccc(Cl)cc1	1.84	1880	0.23	233	1020	0.12	–
COC(=O)C1CN(C(C)C)CC[C@@H]1c1ccc(Cl)cc1 (some centres not stated)	0.54	3740	0.26	1840	6980	0.49	–
Cc1noc(C2CN(C)CC[C@@H]2c2ccc(Cl)cc2)n1 (some centres not stated)	31.8	5960	1.37	256	187	0.04	–
COC(=O)C1CN(CCC(c2ccccc2)c2ccccc2)CC[C@@H]1c1ccc(Cl)cc1 (some centres not stated)	0.63	2690	1.01	4340	4290	1.61	–
COC(=O)C1CN(CCCCl)CC[C@@H]1c1ccc(Cl)cc1 (some centres not stated)	> 3.17	> 10000	0.14	441	3150	< 0.04	–
COC(=O)C1CN(S(=O)(=O)c2ccccc2)CC[C@@H]1c1ccc(Cl)cc1 (some centres not stated)	1.85	36100	0.83	16100	–	0.45	–
CCOC(=O)CCN1CC[C@H](c2ccc(Cl)cc2)C(C(=O)OC)C1 (some centres not stated)	–	> 10000	< 0.21	2100	> 10000	< 0.21	–
COC(=O)C1CN(C(C)=O)CC[C@@H]1c1ccc(Cl)cc1 (some centres not stated)	–	> 10000	–	> 10000	> 10000	–	–
CN1CC[C@H](c2ccc(Cl)cc2)[C@@H](CO)C1	3.12	1550	0.4	198	497	0.13	–
COC(=O)C1CNCC[C@@H]1c1ccc(Cl)cc1 (some centres not stated)	1.56	434	0.03	7.9	279	0.02	–
OCC1CNCC[C@@H]1c1ccc(Cl)cc1 (some centres not stated)	0.29	239	0.08	69	836	0.29	–
